Results as given in ChEMBL document CHEMBL5532644, “Discovery of 4-hydroxyl pyrazole derivatives as potent ferroptosis inhibitors” (Eur J Med Chem, 2024).
Blank lines part the entries; values can stand above or below the molecule they belong to. The source made the active and inactive calls. The rule behind the calls is not given here.

Tests used:
HT-1080 [1] = assay: Anti-ferroptotic activity in human HT-1080 cells assessed as cell viability incubated for 24 hrs by Cell-titer-glo assay; assay type: functional, cell-based
Summary of the method: (§1)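 Seeded at 2000–5000 cells/well; 24 h later cells were co-treated with 1 μM RSL3 and graded inhibitor concentrations for 24 h, then viability was read. EC50 came from sigmoidal nonlinear regression fits. Three independent experiments, means ± SD. HT-1080 and H9c2 were grown in DMEM; BJ in α-MEM with nonessential amino acids and 1 mM pyruvate; all media had 10% FBS.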

[2] = Antioxidant activity assessed as DPPH radical scavenging activity incubated for 1 hr by spectrophotometric analysis; assay type: functional
Summary of the method: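 Compound in DMSO was mixed with methanolic DPPH to give 40 μM DPPH (final) across a range of compound concentrations. After 1 h at room temperature, absorbance was read at 517 nm. Scavenging % = [A(DMSO) − A(sample)]/[A(DMSO) − A(methanol)] × 100, with DMSO as zero control and methanol as blank.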

[3] = Antioxidant activity assessed as ABTS radical scavenging activity measured for 6 mins by absorbance based analysis; assay type: functional
Summary of the method: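 ABTS (14 mM stock in water) was oxidised with 2.45 mM (final) potassium persulfate in the dark at room temperature for 18 h. The radical was diluted to 100 μM in 50 mM sodium phosphate, pH 7.4. Compounds (1–100 μM) were added, incubated at 30 °C for 6 min, and absorbance was read at 415 nm.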

HT-1080 [4] = assay: Anti-ferroptotic activity against imidazole ketone erastin (IKE) induced ferroptosis in human HT-1080 cells assessed as cell viability incubated for 24 hrs by Cell-titer-glo assay; assay type: functional, cell-based; details: HT-1080, 24 h
Summary of the method: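 HT-1080 cells (DMEM, 10% FBS) were seeded at 2000–5000/well. After 24 h they received 2.5 μM IKE plus graded inhibitor concentrations for 24 h, and viability was measured. EC50 came from sigmoidal nonlinear regression. Three independent experiments, means ± SD.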

HT-1080 [5] = assay: Anti-ferroptotic activity against RSL3 induced ferroptosis in human HT-1080 cells assessed as cell viability incubated for 24 hrs by Cell-titer-glo assay; assay type: functional, cell-based; details: HT-1080, 24 h; summary of the method: as §1
786-0 [6] = assay: Anti-ferroptotic activity against RSL3 induced ferroptosis in human 786-0 cells assessed as cell viability incubated for 24 hrs by Cell-titer-glo assay; assay type: functional, cell-based; details: 786-0, 24 h; summary of the method: as §1
BJ = assay: Anti-ferroptotic activity against RSL3 induced ferroptosis in human BJ cells assessed as cell viability incubated for 24 hrs by Cell-titer-glo assay; assay type: functional, cell-based; summary of the method: as §1
H9c2 = assay: Anti-ferroptotic activity against RSL3 induced ferroptosis in rat H9c2 cells assessed as cell viability incubated for 24 hrs by Cell-titer-glo assay; assay type: functional, cell-based; details: H9c2, 24 h; summary of the method: as §1
786-0 [7] = assay: Inhibition of RSL3-induced ferroptosis in human 786-0 cells assessed as recovery of shrunken cells at 1 uM measured after 1 day by light microscopy based analysis; assay type: functional, cell-based
Summary of the method: (§2)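 786-O cells were seeded at 5000/well. After 24 h, 1 μM RSL3 was added together with inhibitor at 1 or 0.0625 μM. After one day of incubation, cell morphology (shrinkage, membrane rupture) was inspected by light microscopy.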

786-0 [8] = assay: Inhibition of RSL3-induced ferroptosis in human 786-0 cells assessed as recovery of membrane rupture at 1 uM measured after 1 day by light microscopy based analysis; assay type: functional, cell-based; summary of the method: as §2
786-0 [9] = assay: Inhibition of RSL3-induced ferroptosis in human 786-0 cells assessed as recovery in loss of cell morphology at 1 uM measured after 1 day by light microscopy based analysis; assay type: functional; summary of the method: as §2
786-0 [10] = assay: Inhibition of RSL3-induced ferroptosis in human 786-0 cells assessed as recovery of shrunken cells at 0.0625 uM measured after 1 day by light microscopy based analysis; assay type: functional, cell-based; summary of the method: as §2
786-0 [11] = assay: Inhibition of RSL3-induced ferroptosis in human 786-0 cells assessed as recovery of membrane rupture at 0.0625 uM measured after 1 day by light microscopy based analysis; assay type: functional, cell-based; summary of the method: as §2
786-0 [12] = assay: Inhibition of RSL3-induced ferroptosis in human 786-0 cells assessed as recovery from loss of cell morphology at 0.0625 uM measured after 1 day by light microscopy based analysis; assay type: functional; summary of the method: as §2
HT-1080 [13] = assay: Anti-ferroptotic activity against RSL3 induced ferroptosis in human HT-1080 cells assessed as decrease in lipid peroxidation at 1 uM measured after 8 hrs by C11-BODIPY staining based flow cytometric analysis (reference value: 3.06%); assay type: functional; set-up: scale not given: the % may be the effect or the level left
HT-1080 [14] = assay: Anti-ferroptotic activity in human HT-1080 cells assessed as suppression of erastin induced cytosolic ROS accumulation at 1 uM incubated for 24 hrs by DCFH-DA staining based confocal microscopy analysis; assay type: functional, cell-based
Summary of the method: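 HT-1080 cells on glass coverslips (4 × 10^5/well, overnight) were co-treated for 24 h with 5 μM erastin and either DMSO or inhibitor at 1 μM. Cells were washed with PBS, loaded with 10 μM (final) DCFH-DA at 37 °C for 20 min, washed three times and imaged by confocal laser scanning microscopy.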

[15] = Metal chelating activity assessed as Fe3+ chelation at 20 mM at […] absorbance
Summary of the method: (§3)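 Compound was dissolved in MeOH at 20 mM and mixed with FeSO4 (Fe2+) or FeCl3 (Fe3+) at 10 mM. Samples were diluted with MeOH/H2O, UV–vis spectra were recorded, and the absorption peak at 261 nm was quantified.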

[16] = Metal chelating activity assessed as Fe2+ chelation at 20 mM at […] absorbance; summary of the method: as §3
[17] = Metal chelating activity assessed as Fe3+ chelation by measuring change in UV-vis absorption at 20 mM at […] absorbance; summary of the method: as §3
[18] = Metal chelating activity assessed as Fe2+ chelation by measuring change in UV-vis absorption at 20 mM at […] absorbance; summary of the method: as §3

EC50 (HT-1080 [1]; Homo sapiens, HT-1080, 24 h): 79.6 nM
EC50 (HT-1080 [1]; ht-1080): 42.4 nM
SMILES: Oc1c(-c2ccc(F)cc2)n[nH]c1-c1ccccc1

EC50 (HT-1080 [1]; Homo sapiens, HT-1080, 24 h): > 1000 nM
SMILES: Clc1ccc(-c2cc(-c3ccccc3)n[nH]2)cc1
Activity [2]: > 100 µM
Activity [3]: > 200 µM

EC50 (HT-1080 [1]; Homo sapiens, HT-1080, 24 h): 720 nM
SMILES: Cn1nc(-c2ccc(Cl)cc2)c(N)c1-c1ccccc1
Activity [2]: 14.6 µM
Activity [3]: > 200 µM

EC50 (HT-1080 [1]; Homo sapiens, HT-1080, 24 h): 24.8 nM
EC50 (HT-1080 [1]; ht-1080): 32.1 nM
SMILES: COc1ccc(-c2n[nH]c(-c3ccccc3)c2O)cc1

EC50 (HT-1080 [1]; Homo sapiens, HT-1080, 24 h): 25.9 nM
SMILES: Oc1c(-c2ccc(Cl)cc2)n[nH]c1-c1cnc[nH]1

EC50 (HT-1080 [1]; Homo sapiens, HT-1080, 24 h): 120 nM
SMILES: Cc1ccc(-c2[nH]nc(-c3ccc([N+](=O)[O-])cc3)c2O)cc1

EC50 (HT-1080 [1]; Homo sapiens, HT-1080, 24 h): 8.6 nM
EC50 (HT-1080 [4]): 48.3 nM
EC50 (HT-1080 [5]): 8.6 nM
EC50 (786-0 [6]): 89.7 nM
Activity [15]: inactive
Activity [16]: inactive
Activity [17]: inactive
Activity [18]: inactive
SMILES: Oc1ccc(-c2[nH]nc(-c3ccc(Cl)cc3)c2O)cc1
EC50 (BJ): 11.3 nM
EC50 (H9c2): 43.3 nM
inhibition (786-0 [7]): Active
inhibition (786-0 [8]): Active
inhibition (786-0 [9]): Active
inhibition (786-0 [10]): Active
inhibition (786-0 [11]): Active
inhibition (786-0 [12]): Active
Activity [2]: 3.94 µM
Activity [3]: 6.3 µM
Activity (HT-1080 [13]): 1.42%
Activity (HT-1080 [14]): Active

EC50 (HT-1080 [1]; Homo sapiens, HT-1080, 24 h): 187 nM
SMILES: Oc1c(-c2cccc(Cl)c2)n[nH]c1-c1ccccc1

EC50 (HT-1080 [1]; Homo sapiens, HT-1080, 24 h): 31.7 nM
SMILES: COc1ccc(-c2[nH]nc(-c3ccc(Cl)cc3)c2O)cc1OC

EC50 (HT-1080 [1]; Homo sapiens, HT-1080, 24 h): 187 nM
SMILES: Oc1c(-c2ccc(Cl)cc2)n[nH]c1-c1ccc(C(F)(F)F)cc1

EC50 (HT-1080 [1]; Homo sapiens, HT-1080, 24 h): 44.8 nM
SMILES: CN(C)CCCNC(=O)c1ccc(-c2[nH]nc(-c3ccc(Cl)cc3)c2O)cc1

EC50 (HT-1080 [1]; Homo sapiens, HT-1080, 24 h): 44.8 nM
SMILES: Oc1c(-c2ccc(Cl)cc2)n[nH]c1-c1cccc2ccccc12

EC50 (HT-1080 [1]; Homo sapiens, HT-1080, 24 h): 52.7 nM
SMILES: Oc1c(-c2ccc(Cl)cc2)n[nH]c1-c1ccc(F)cc1

EC50 (HT-1080 [1]; Homo sapiens, HT-1080, 24 h): 94.9 nM
SMILES: Oc1c(-c2ccccc2Cl)n[nH]c1-c1ccccc1

EC50 (HT-1080 [1]; Homo sapiens, HT-1080, 24 h): 69.1 nM
SMILES: Oc1c(-c2ccccc2)n[nH]c1-c1ccccc1

EC50 (HT-1080 [1]; Homo sapiens, HT-1080, 24 h): 22.6 nM
SMILES: Oc1c(-c2ccccc2)n[nH]c1-c1ccc(Br)cc1

EC50 (HT-1080 [1]; Homo sapiens, HT-1080, 24 h): 150 nM
SMILES: CCCCc1[nH]nc(-c2ccccc2)c1O

EC50 (HT-1080 [1]; Homo sapiens, HT-1080, 24 h): 81.9 nM
SMILES: CCNC(=O)c1ccc(-c2[nH]nc(-c3ccc(Cl)cc3)c2O)cc1

EC50 (HT-1080 [1]; Homo sapiens, HT-1080, 24 h): 51.1 nM
SMILES: COC(=O)c1ccc(-c2[nH]nc(-c3ccc(Cl)cc3)c2O)cc1

EC50 (HT-1080 [1]; Homo sapiens, HT-1080, 24 h): > 1000 nM
SMILES: O=C(O)c1ccc(-c2[nH]nc(-c3ccc(Cl)cc3)c2O)cc1

EC50 (HT-1080 [1]; Homo sapiens, HT-1080, 24 h): 27.4 nM
SMILES: Oc1c(-c2ccc3c(c2)OCO3)n[nH]c1-c1ccccc1

EC50 (HT-1080 [1]; Homo sapiens, HT-1080, 24 h): 79.6 nM
SMILES: Oc1c(-c2ccc(C(F)(F)F)cc2)n[nH]c1-c1ccccc1

EC50 (HT-1080 [1]; Homo sapiens, HT-1080, 24 h): 22 nM
SMILES: Cn1nc(-c2ccc(Cl)cc2)c(O)c1-c1ccccc1

EC50 (HT-1080 [1]; Homo sapiens, HT-1080, 24 h): 23.1 nM
SMILES: COc1ccc(-c2[nH]nc(-c3ccc(Cl)cc3)c2O)cc1

EC50 (HT-1080 [1]; Homo sapiens, HT-1080, 24 h): 24.6 nM
SMILES: Oc1c(-c2ccc(Cl)cc2)nn(-c2ccccc2)c1-c1ccccc1

EC50 (HT-1080 [1]; Homo sapiens, HT-1080, 24 h): 39.5 nM
SMILES: Oc1c(-c2ccc(-c3ccccc3)cc2)n[nH]c1-c1ccccc1

EC50 (HT-1080 [1]; Homo sapiens, HT-1080, 24 h): 30.8 nM
EC50 (HT-1080 [1]; ht-1080): 18.9 nM
SMILES: Oc1c(-c2ccc(Cl)cc2)n[nH]c1-c1ccccc1
Activity [2]: 4.97 µM
Activity [3]: 112 µM

EC50 (HT-1080 [1]; Homo sapiens, HT-1080, 24 h): > 1000 nM
SMILES: Oc1c(-c2ccccc2)n[nH]c1-c1ccco1

EC50 (HT-1080 [1]; Homo sapiens, HT-1080, 24 h): 26.1 nM
SMILES: Oc1ccc(-c2[nH]nc(-c3ccc(Cl)cc3)c2O)cc1O

EC50 (HT-1080 [1]; Homo sapiens, HT-1080, 24 h): 23.4 nM
EC50 (HT-1080 [4]): 75.2 nM
EC50 (HT-1080 [5]): 23.4 nM
EC50 (786-0 [6]): 253 nM
SMILES: CCOC(=O)c1ccc(NC2CCCCC2)c(N)c1
EC50 (BJ): 38.2 nM
EC50 (H9c2): 68.6 nM
inhibition (786-0 [7]): Active
inhibition (786-0 [8]): Active
inhibition (786-0 [9]): Active
inhibition (786-0 [10]): inactive
inhibition (786-0 [11]): inactive
inhibition (786-0 [12]): inactive
Activity [2]: 6.48 µM
Activity [3]: 49.8 µM
Activity (HT-1080 [13]): 9.2%

EC50 (HT-1080 [1]; Homo sapiens, HT-1080, 24 h): 80.2 nM
SMILES: O=C(NO)c1ccc(-c2[nH]nc(-c3ccc(Cl)cc3)c2O)cc1

EC50 (HT-1080 [1]; Homo sapiens, HT-1080, 24 h): 56.6 nM
SMILES: Oc1c(-c2ccc(Cl)cc2Cl)n[nH]c1-c1ccccc1
